Data as given in ChEMBL document CHEMBL1145088, “Ascochlorin derivatives as ligands for nuclear hormone receptors” (J Med Chem, 2003).

Assays:
U2OS (Homo sapiens) = assay: Concentration required for inhibition of U2OS cell growth
[1] = biological target: T1, Nuclear receptor subfamily 1 group I member 2 (Homo sapiens, UniProt O75469); assay: Minimum effective concentration required to activate pregnane X receptor (PXR)
T1 sequence (O75469 whole entry): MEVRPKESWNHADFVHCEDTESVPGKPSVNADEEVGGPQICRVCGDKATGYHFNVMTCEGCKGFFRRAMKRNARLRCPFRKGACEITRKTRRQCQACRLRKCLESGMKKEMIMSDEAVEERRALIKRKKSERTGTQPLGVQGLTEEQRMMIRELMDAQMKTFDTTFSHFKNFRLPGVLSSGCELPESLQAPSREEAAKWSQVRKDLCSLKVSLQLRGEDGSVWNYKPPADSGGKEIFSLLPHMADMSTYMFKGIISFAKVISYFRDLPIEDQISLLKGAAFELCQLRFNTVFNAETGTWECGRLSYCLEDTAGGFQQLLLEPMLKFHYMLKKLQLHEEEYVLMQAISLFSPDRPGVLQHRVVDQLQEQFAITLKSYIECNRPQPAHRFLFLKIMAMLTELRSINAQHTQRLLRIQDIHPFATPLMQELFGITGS

Estrogen receptor beta [2] = biological target: T2, Estrogen receptor beta (Homo sapiens, UniProt Q92731); assay: Minimum effective concentration for Estrogen receptor 2 (ER beta) inhibition
T2 sequence (Q92731 whole entry): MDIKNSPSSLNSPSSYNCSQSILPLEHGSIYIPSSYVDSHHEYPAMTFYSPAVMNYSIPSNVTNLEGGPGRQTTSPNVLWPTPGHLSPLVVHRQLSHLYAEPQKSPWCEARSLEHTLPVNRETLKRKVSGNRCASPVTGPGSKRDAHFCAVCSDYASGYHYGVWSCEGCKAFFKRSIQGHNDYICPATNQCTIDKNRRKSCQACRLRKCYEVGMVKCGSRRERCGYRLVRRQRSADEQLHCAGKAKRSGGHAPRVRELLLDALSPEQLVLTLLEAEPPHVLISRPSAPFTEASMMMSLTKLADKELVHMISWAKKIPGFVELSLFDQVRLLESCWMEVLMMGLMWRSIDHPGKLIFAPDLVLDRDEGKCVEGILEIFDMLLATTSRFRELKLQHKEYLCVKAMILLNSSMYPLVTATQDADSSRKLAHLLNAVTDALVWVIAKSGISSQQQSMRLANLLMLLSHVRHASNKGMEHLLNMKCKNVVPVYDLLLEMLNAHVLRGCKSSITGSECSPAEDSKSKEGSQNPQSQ
Method in brief: (§1)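 U2OS cells were calcium-phosphate co-transfected with an ER expression vector (2 µg), an ER reporter plasmid (4 µg) and pCMV-β-galactosidase (4 µg) as internal control. After 12 h cells were PBS-washed and recovered 4 h, then trypsinized and exposed to drugs for 20 h. Lysate reporter activity was normalised to β-gal and expressed as stimulation index; triplicate cultures.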

[3] = biological target: T3, Estrogen receptor (Homo sapiens) (UniProt P03372); assay: Minimum effective concentration for Estrogen receptor 1 (ER alpha) inhibition
T3 sequence (whole entry): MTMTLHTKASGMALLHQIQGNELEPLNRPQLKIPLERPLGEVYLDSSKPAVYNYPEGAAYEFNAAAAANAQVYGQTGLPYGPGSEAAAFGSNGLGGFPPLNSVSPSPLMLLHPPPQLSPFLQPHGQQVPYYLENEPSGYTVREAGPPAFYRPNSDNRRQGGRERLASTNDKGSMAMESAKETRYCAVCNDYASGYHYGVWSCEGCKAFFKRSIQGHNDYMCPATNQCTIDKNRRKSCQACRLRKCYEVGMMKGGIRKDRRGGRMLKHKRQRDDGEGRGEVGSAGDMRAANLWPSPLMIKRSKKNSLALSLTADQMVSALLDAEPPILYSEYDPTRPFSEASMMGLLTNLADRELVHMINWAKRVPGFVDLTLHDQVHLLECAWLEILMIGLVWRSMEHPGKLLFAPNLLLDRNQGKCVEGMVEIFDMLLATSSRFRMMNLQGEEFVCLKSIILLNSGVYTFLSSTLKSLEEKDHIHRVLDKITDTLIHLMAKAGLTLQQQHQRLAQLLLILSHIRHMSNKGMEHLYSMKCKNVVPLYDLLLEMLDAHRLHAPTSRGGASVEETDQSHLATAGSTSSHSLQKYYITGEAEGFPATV
Method in brief: as §1

Estrogen receptor = biological target: T4, Estrogen receptor (Homo sapiens, UniProt P03372); assay: Minimum effective concentration required to activate Estrogen receptor 1 (ER alpha); Not detected
T4 sequence (P03372 whole entry): T3 sequence (whole entry)

Estrogen receptor beta [4] = biological target: T2, Estrogen receptor beta; assay: Minimum effective concentration required to activate Estrogen receptor 2 (ER beta); Not detected
[5] = biological target: T5, Peroxisome proliferator-activated receptor alpha (Homo sapiens) (UniProt Q07869); assay: Minimum effective concentration for peroxisome proliferator activated receptor (PPAR alpha) activation
T5 sequence (whole entry): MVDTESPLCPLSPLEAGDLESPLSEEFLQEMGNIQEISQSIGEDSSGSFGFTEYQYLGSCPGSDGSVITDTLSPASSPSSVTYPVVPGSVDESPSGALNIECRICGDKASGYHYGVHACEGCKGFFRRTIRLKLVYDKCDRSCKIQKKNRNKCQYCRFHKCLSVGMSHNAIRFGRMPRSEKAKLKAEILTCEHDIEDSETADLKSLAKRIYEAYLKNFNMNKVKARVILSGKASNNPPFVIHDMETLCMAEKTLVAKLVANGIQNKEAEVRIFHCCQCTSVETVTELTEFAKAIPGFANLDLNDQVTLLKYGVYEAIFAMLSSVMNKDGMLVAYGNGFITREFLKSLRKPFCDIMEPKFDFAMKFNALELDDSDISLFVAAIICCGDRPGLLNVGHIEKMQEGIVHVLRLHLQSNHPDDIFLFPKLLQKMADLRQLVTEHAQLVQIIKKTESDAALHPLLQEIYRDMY

[6] = biological target: T6, Androgen receptor (Homo sapiens) (UniProt P10275); assay: Minimum effective concentration for androgen receptor (AR) activation
T6 sequence (whole entry): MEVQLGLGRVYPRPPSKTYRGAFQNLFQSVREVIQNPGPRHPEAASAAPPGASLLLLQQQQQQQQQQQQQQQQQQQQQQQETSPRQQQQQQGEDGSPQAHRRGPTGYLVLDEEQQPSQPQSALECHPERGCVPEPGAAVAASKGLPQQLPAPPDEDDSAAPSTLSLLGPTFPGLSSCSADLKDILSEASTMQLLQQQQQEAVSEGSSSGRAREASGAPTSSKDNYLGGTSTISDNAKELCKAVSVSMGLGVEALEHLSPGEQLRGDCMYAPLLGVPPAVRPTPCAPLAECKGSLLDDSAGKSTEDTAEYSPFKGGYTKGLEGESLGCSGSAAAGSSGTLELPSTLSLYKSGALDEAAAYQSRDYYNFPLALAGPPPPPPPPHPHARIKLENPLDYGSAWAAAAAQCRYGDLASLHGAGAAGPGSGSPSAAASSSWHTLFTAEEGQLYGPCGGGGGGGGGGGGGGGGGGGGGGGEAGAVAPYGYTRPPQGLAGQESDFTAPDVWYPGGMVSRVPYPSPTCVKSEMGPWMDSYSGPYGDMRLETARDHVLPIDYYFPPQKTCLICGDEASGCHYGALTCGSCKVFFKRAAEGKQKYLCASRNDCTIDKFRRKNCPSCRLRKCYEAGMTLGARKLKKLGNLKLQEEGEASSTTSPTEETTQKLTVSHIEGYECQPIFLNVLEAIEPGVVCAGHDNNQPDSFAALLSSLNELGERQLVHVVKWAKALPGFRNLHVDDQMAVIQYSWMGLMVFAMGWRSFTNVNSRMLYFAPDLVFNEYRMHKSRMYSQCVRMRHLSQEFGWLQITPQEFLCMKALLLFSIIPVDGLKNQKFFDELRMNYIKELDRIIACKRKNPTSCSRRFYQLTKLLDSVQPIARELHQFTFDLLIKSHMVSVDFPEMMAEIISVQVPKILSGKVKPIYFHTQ

IC50 (U2OS (Homo sapiens)) [µM] | MEC [1] [µM] | MEC (Estrogen receptor) | MEC (Estrogen receptor beta [4]) | MEC [5] [µM] | MEC [6] [µM] | Compound | MEC (Estrogen receptor beta [2]) [µM] | MEC [3] [µM]
56 | 1 | Not Active | Not Active | 10 |  | C/C(=C\Cc1c(O)c(Cl)c(C)c(C=O)c1O)CC/C=C(\C)C1=CC(=O)C(C)(C)O1 |  | 
32 | 1 | Not Active | Not Active |  | 1 | CC(=O)Oc1c(Cl)c(C)c(C(=O)O)c(OC(C)=O)c1C/C=C(C)/C=C/[C@@]1(C)[C@H](C)CCC(=O)[C@@H]1C |  | 

Compound | IC50 (U2OS (Homo sapiens)) [µM] | MEC [1] [µM] | MEC (Estrogen receptor) | MEC (Estrogen receptor beta [4]) | MEC [5] [µM] | MEC [6] [µM] | MEC (Estrogen receptor beta [2]) [µM] | MEC [3] [µM]
CC(/C=C/[C@@]1(C)[C@H](C)CCC(=O)[C@@H]1C)=C\Cc1c(O)c(Cl)c(C)c(C=O)c1O [ASCOCHLORIN] | 1 | 1 |  |  |  |  | 1 | 1
